Calls of active or inactive are those of the source. The calls are words filed in the database; no cut-off is given here.
What was measured:
MCF7 = assay: Antiproliferative activity against human MCF7 cells after 3 days by XTT assay; assay type: functional, cell-based; conditions: MCF7, 72 h
[1] = Cytotoxicity against human HuH7 cells assessed as cell viability at 20 uM after 3 days by XTT assay; assay type: cell-based, Huh-7; conditions: read-out: Activity
[2] = Antiproliferative activity against human HuH7 cells after 3 days by XTT assay; assay type: functional, cell-based; conditions: Huh-7, 72 h
A549 = assay: Antiproliferative activity against human A549 cells after 3 days by XTT assay; assay type: functional, cell-based; conditions: A549, 72 h
[3] = Antiproliferative activity against human H1299 cells after 3 days by XTT assay; assay type: functional, cell-based; conditions: NCI-H1299, 72 h
[4] = Cytotoxicity against human HuH7 cells assessed as cell viability at 100 uM after 3 days by XTT assay; assay type: cell-based, Huh-7; conditions: read-out: Activity
MDA-MB-231 [5] = assay: Antiproliferative activity against human MDA-MB-231 cells after 3 days by XTT assay; assay type: functional, cell-based; conditions: MDA-MB-231, 72 h
[6] = Selectivity index, ratio of CC50 for human HuH7 cells to IC50 for DENV2 16681; assay type: functional, Huh-7
dengue virus type 2 [7] = assay: Antiviral activity against DENV2 16681 infected in human Huh-7 cells after 3 days by luciferase reporter gene assay; assay type: functional, organism-based; conditions: Dengue virus, 16681, Huh-7, 72 h
dengue virus type 2 [8] = assay: Antiviral activity against DENV2 16681 infected in human Huh-7 cells at 20 uM after 3 days by luciferase reporter gene assay; assay type: functional; conditions: Dengue virus, 16681, Huh-7, 72 h
[9] = Cytotoxicity against human HuH7 cells assessed as cell viability after 3 days by XTT assay; assay type: cell-based, Huh-7
dengue virus type 2 [10] = assay: Antiviral activity against DENV2 16681 infected in human Huh-7 cells at 5 uM after 3 days by luciferase reporter gene assay; assay type: functional; conditions: Dengue virus, 16681, Huh-7, 72 h
dengue virus type 2 [11] = assay: Antiviral activity against DENV2 16681 infected in human Huh-7 cells assessed as reduction of viral NS5 mRNA expression after 3 days by RT-PCR analysis; assay type: functional, organism-based
Procedure, shortened: (§1)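 Huh-7-DV-Fluc cells treated 3 days with compound at 5 and 20 µM (dose series 5–40 µM), 0.1% DMSO mock; total RNA extracted, DENV2 RNA quantified by RT-qPCR normalized to cellular GAPDH mRNA; mean ± SD of triplicate experiments.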

dengue virus type 2 [12] = assay: Antiviral activity against DENV2 16681 infected in human Huh-7 cells assessed as reduction of viral NS2B protein expression after 3 days by Western blot analysis; assay type: functional, organism-based
Procedure, shortened: (§2)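 Huh-7-DV-Fluc cells exposed 3 days to compound at 5 and 20 µM, or 5–40 µM for dose series, 0.1% DMSO mock; lysates immunoblotted with rabbit polyclonal anti-NS2B (1:3000), GAPDH (1:10000) as loading control.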

dengue virus type 2 [13] = assay: Antiviral activity against DENV2 16681 infected in human Huh-7 cells assessed as reduction of viral NS2B protein expression at 5 to 20 uM after 3 days by Western blot analysis; assay type: functional, organism-based; procedure, shortened: as §2
dengue virus type 2 [14] = assay: Antiviral activity against DENV2 16681 infected in human Huh-7 cells assessed as reduction of viral NS5 mRNA expression at 5 to 20 uM after 3 days by RT-PCR analysis; assay type: functional, organism-based; procedure, shortened: as §1
[15] = Growth inhibition of human Hep3B cells; assay type: functional, Hep 3B2
MDA-MB-231 [16] = assay: Growth inhibition of human MDA-MB-231 cells; assay type: functional
dengue virus type 2 [17] = assay: Antiviral activity against DENV2 by cell based assay; assay type: functional, organism-based
West Nile virus = assay: Antiviral activity against West Nile virus by cell based assay; assay type: functional, organism-based

SMILES | viability at 72 h, 20 µM [1] | IC50 [2] | viability at 72 h, 100 µM [4] | IC50 (MDA-MB-231 [5]) | inhibition at 20 µM (dengue virus type 2 [8]) | inhibition at 5 µM (dengue virus type 2 [10]) | also measured
O=C(c1ccc(O)cc1)c1nc2ccccc2cc1-c1ccc(OCCN2CCCC2)cc1 | 91% | > 10 µM | 18.1% | > 10 µM | – | – | IC50 (MCF7): > 10 µM; IC50 (A549): > 10 µM; IC50 [3]: > 10 µM
NC(=O)c1ncn([C@@H]2O[C@H](CO)[C@@H](O)[C@H]2O)n1 [RIBAVIRIN] | 71.4% | – | 26.8% | – | 67.5% | 32% | Ratio CC50/IC50 [6]: 4.47; IC50 (dengue virus type 2 [7]): 12.6 µM; CC50 at 72 h [9]: 56.3 µM
COc1ccc(-c2cc3ccccc3nc2C(O)c2ccccc2)cc1 (stereo not given) | 96.6% | – | 68.1% | – | 65.1% | 45.3% | Ratio CC50/IC50 [6]: >7.96; IC50 (dengue virus type 2 [7]): 12.6 µM; CC50 at 72 h [9]: > 100 µM; Activity (dengue virus type 2 [11]): Dose-dependent effect; Activity (dengue virus type 2 [12]): Dose-dependent effect; Activity (dengue virus type 2 [13]): Active; Activity (dengue virus type 2 [14]): Active
Fc1ccc2nc(-c3ccc(OCCN4CCCCC4)cc3)c(-c3ccc(OCCN4CCCCC4)cc3)cc2c1 | – | – | – | – | – | – | GI50 [15]: 0.71 µM; GI50 (MDA-MB-231 [16]): 0.72 µM
CC[C@@]1(O)C(=O)OCc2c1cc1n(c2=O)Cc2cc3c(CN(C)C)c(O)ccc3nc2-1 [TOPOTECAN] | – | 8.61 µM | – | < 0.1 µM | – | – | –
COc1ccc(-c2cc3cc(OC)ccc3nc2C(O)c2ccccc2)cc1 (stereo not given) | 87.7% | – | 26% | – | 61.2% | 38% | Ratio CC50/IC50 [6]: 4.87; IC50 (dengue virus type 2 [7]): 14.1 µM; CC50 at 72 h [9]: 68.9 µM; Activity (dengue virus type 2 [13]): Active; Activity (dengue virus type 2 [14]): Active
COc1ccc(-c2cc3cc(OC)ccc3nc2C(=O)c2ccccc2)cc1 | 87.6% | – | 84.3% | – | 53.1% | 36.2% | Ratio CC50/IC50 [6]: >5.76; IC50 (dengue virus type 2 [7]): 17.4 µM; CC50 at 72 h [9]: > 100 µM
COc1ccc(-c2cc3cc(F)ccc3nc2C(=O)c2ccccc2)cc1 | 96% | – | 89.7% | – | 5.11% | 7.24% | –
O=C(c1ccccc1)c1nc2ccccc2cc1-c1ccc(F)cc1 | 74.8% | – | 45.9% | – | 14.1% | 20.1% | –
O=C(c1ccc(O)cc1)c1nc2ccccc2cc1-c1ccc(O)cc1 | 90.3% | – | 65.1% | – | 62.1% | 38.7% | Ratio CC50/IC50 [6]: >7.6; IC50 (dengue virus type 2 [7]): 13.2 µM; CC50 at 72 h [9]: > 100 µM; Activity (dengue virus type 2 [11]): Dose-dependent effect; Activity (dengue virus type 2 [12]): Dose-dependent effect; Activity (dengue virus type 2 [13]): Active; Activity (dengue virus type 2 [14]): Active
O=C(c1ccccc1)c1nc2ccc(F)cc2cc1-c1ccc(F)cc1 | 96.3% | – | 75.1% | – | 9.13% | 32.1% | –
COc1ccc(-c2cc3ccccc3nc2C(O)c2cc(OC)c(OC)c(OC)c2)cc1 (stereo not given) | 93.6% | – | 62.5% | – | 38.2% | 22.3% | –
O=C(c1ccc(OCCN2CCCCC2)cc1)c1nc2ccccc2cc1-c1ccc(OCCN2CCCCC2)cc1 | 18.4% | 6.59 µM | 15.8% | 7.99 µM | – | – | IC50 (MCF7): 4.66 µM; IC50 (A549): 6.53 µM; IC50 [3]: 6.18 µM
O=C(c1ccc(OCCN2CCCC2)cc1)c1nc2ccccc2cc1-c1ccc(OCCN2CCCC2)cc1 | 15.5% | 8.68 µM | 16.6% | 8.42 µM | – | – | IC50 (MCF7): 4.59 µM; IC50 (A549): 7.38 µM; IC50 [3]: 5.68 µM
CN(C)CCCOc1ccc(C(=O)c2nc3ccccc3cc2-c2ccc(OCCCN(C)C)cc2)cc1 | 17.6% | 6.44 µM | 19.2% | 7.14 µM | – | – | IC50 (MCF7): 4.47 µM; IC50 (A549): 6.35 µM; IC50 [3]: 4.98 µM
OC(c1ccccc1)c1nc2ccccc2cc1-c1ccc(F)cc1 (stereo not given) | 109% | – | 90.9% | – | 10.2% | 13.1% | –
COc1ccc(-c2cc3ccccc3nc2C(O)c2ccc(OC)cc2)cc1 (stereo not given) | 71.1% | – | 31.9% | – | 58.5% | 33.5% | Ratio CC50/IC50 [6]: 3.47; IC50 (dengue virus type 2 [7]): 18.2 µM; CC50 at 72 h [9]: 63.1 µM; Activity (dengue virus type 2 [13]): Active; Activity (dengue virus type 2 [14]): Active
CN(C)CCCOc1ccc(-c2cc3ccccc3nc2C(=O)c2ccc(O)cc2)cc1 | 80.4% | > 10 µM | 16.8% | > 10 µM | – | – | IC50 (MCF7): > 10 µM; IC50 (A549): > 10 µM; IC50 [3]: > 10 µM
OC(c1ccccc1)c1nc2ccc(F)cc2cc1-c1ccc(F)cc1 (stereo not given) | 129% | – | 92.3% | – | 23.1% | 22.2% | –
COc1ccc(-c2cc3ccccc3nc2C(=O)c2cc(OC)c(OC)c(OC)c2)cc1 | 74.1% | > 10 µM | 35.1% | > 10 µM | – | – | IC50 (MCF7): > 10 µM; IC50 (A549): > 10 µM; IC50 [3]: > 10 µM
O=C(c1ccc(O)cc1)c1nc2ccccc2cc1-c1ccc(OCCN2CCCCC2)cc1 | 77.5% | > 10 µM | 19.5% | > 10 µM | – | – | IC50 (MCF7): > 10 µM; IC50 (A549): > 10 µM; IC50 [3]: > 10 µM
COc1ccc(C(=O)c2nc3ccccc3cc2-c2ccc(OC)cc2)cc1 | 96.1% | – | 68.2% | – | 14.1% | 10.1% | –
COc1ccc(-c2cc3ccccc3nc2C(=O)c2ccccc2)cc1 | 93.1% | – | 87.8% | – | 6.93% | 3.12% | –
COc1ccc(-c2cc3cc(F)ccc3nc2C(O)c2ccccc2)cc1 (stereo not given) | 87.4% | – | 30.7% | – | 19.1% | 16.1% | –
CCOc1ccc2nc(C)cc(Nc3ccc(OCc4ccccc4Cl)cc3)c2c1 | – | – | – | – | – | – | IC50 (dengue virus type 2 [17]): 5 µM; IC50 (West Nile virus): 1.9 µM

From ChEMBL document CHEMBL3232713, “Synthesis, antiproliferative and anti-dengue virus evaluations of 2-aroyl-3-arylquinoline derivatives” (Eur J Med Chem, 2014)
